In brackets after ≈: the same amount, converted by molar mass.
Experiments:
L1210 [1] = experiment: In vitro cytostatic activity determined on L1210 leukemia cells at 24 hours.; type: functional; conditions: Mus musculus, L1210, 24 h; read-out: ID50 (the source's name)
Procedure, shortened: (§1)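 Log-phase L1210 cells were seeded at 0.8 × 10⁵ cells/mL in RPMI 1640 with 20% heat-inactivated horse serum, 2 mmol/L L-glutamine, streptomycin and penicillin. Drugs in ethanol (0.5% final) were tested at several concentrations.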

L1210 [2] = experiment: In vitro cytostatic activity determined on L1210 leukemia cells at 48 hours.; type: functional; conditions: Mus musculus, L1210, 48 h; read-out: ID50 (the source's name); procedure, shortened: as §1
P388 [3] = experiment: Antitumor activity against P388 Leukemia from CDF1 female mice as Median survival time of treated mice at a dose of 0.12 mg/kg/day; type: functional, Mus musculus
Procedure, shortened: (§2)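 CDF1 female mice (BALB/c ♀ × DBA/2 ♂) given 10⁶ P388 cells ip on day 0. Drug in 2% methanol given ip on days 1, 5 and 9, 10 mice per group and more controls. Toxicity is survivors on day 5, with weight change between days 1 and 5. Mortality followed 30 days. T/C% is treated over control median survival (NCI method), significant at ≥125%.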

P388 [4] = experiment: Antitumor activity against P388 Leukemia from CDF1 female mice as Median survival time of treated mice at a dose of 0.75 mg/kg/day; type: functional, Mus musculus; procedure, shortened: as §2
P388 [5] = experiment: Antitumor activity against P388 Leukemia from CDF1 female mice as average weight change of animals between day 1 and day 5 after tumor implementation at a dose of 0.12 mg/kg/day; type: functional, Mus musculus
Procedure, shortened: (§3)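 P388 leukemia: CDF1 female mice were inoculated ip with 10⁶ cells on day 0. Treatment in 2% methanol was given ip on days 1, 5 and 9, with 10 mice per group and a larger control group. Body weight was recorded on days 1 and 5 post-implant, and the average change was reported.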

P388 [6] = experiment: Antitumor activity against P388 Leukemia from CDF1 female mice as average weight change of animals between day 1 and day 5 after tumor implementation at a dose of 0.75 mg/kg/day; type: functional, Mus musculus; procedure, shortened: as §3
P388 [7] = experiment: Antitumor activity against P388 Leukemia from CDF1 female mice (T/C) as median survival time of treated mice (T) over that of control mice (C) at a dose of 0.75 mg/kg/day; type: functional, Mus musculus; procedure, shortened: as §2
P388 [8] = experiment: Antitumor activity against P388 Leukemia from CDF1 female mice (T/C) as median survival time of treated mice (T) over that of control mice (C) at a dose of 0.12 mg/kg/day; type: functional, Mus musculus; procedure, shortened: as §2
P388 [9] = experiment: Antitumor activity against P388 Leukemia from CDF1 female mice as the number of survivors on day 5 at a dose of 0.75 mg/kg/day; type: functional, Mus musculus; procedure, shortened: as §2

SMILES | IC50 (L1210 [1]) [ng/mL] | IC50 (L1210 [2]) [ng/mL] | median survival time, days (P388 [3]) | median survival time, days (P388 [4]) | Body weight change (P388 [5]) [g] | Body weight change (P388 [6]) [g] | T/C (P388 [7]) [%] | T/C (P388 [8]) [%] | Toxicity (P388 [9])
COc1ccc(C[C@H]2C(=O)O[C@H](C)[C@H](NC(=O)[C@@H](CC(C)C)N(C)C(=O)C3CCCN3C(=O)[C@H](O)c3ccccc3)C(=O)NC(C(C)C)[C@H](O)CC(=O)O[C@@H](C(C)C)C(=O)[C@H](C)C(=O)N[C@@H](CC(C)C)C(=O)N3CCC[C@H]3C(=O)N2C)cc1 (some centres not stated) | 2 (≈ 1.72 nM) | 1.3 (≈ 1.12 nM) | 16 | 19 | 0.2 | -1.5 | 159 | 134 | 1
COc1ccc(C[C@H]2C(=O)O[C@H](C)C(NC(=O)[C@H](CC(C)C)N(C)C(=O)C3CCCN3C(=O)[C@@H](C)O)C(=O)NC(C(C)C)[C@H](O)CC(=O)O[C@@H](C(C)C)C(=O)[C@H](C)C(=O)N[C@@H](CC(C)C)C(=O)N3CCC[C@H]3C(=O)N2C)cc1 (some centres not stated) | 1260 (≈ 1150 nM) | 589 (≈ 536 nM) |  |  |  |  |  |  | 
CCCCCCCCCCCCCCCC(=O)N1CCCC1C(=O)N(C)[C@H](CC(C)C)C(=O)N[C@@H]1C(=O)NC(C(C)C)[C@H](O)CC(=O)O[C@@H](C(C)C)C(=O)[C@H](C)C(=O)N[C@@H](CC(C)C)C(=O)N2CCC[C@H]2C(=O)N(C)[C@@H](Cc2ccc(OC)cc2)C(=O)O[C@@H]1C (some centres not stated) | > 1000 | > 1000 |  |  |  |  |  |  | 
COc1ccc(C[C@H]2C(=O)O[C@H](C)[C@H](NC(=O)[C@@H](CC(C)C)N(C)C(=O)C3CCCN3C(=O)CCc3ccc(O)cc3)C(=O)NC(C(C)C)[C@H](O)CC(=O)O[C@@H](C(C)C)C(=O)[C@H](C)C(=O)N[C@@H](CC(C)C)C(=O)N3CCC[C@H]3C(=O)N2C)cc1 (some centres not stated) | 4.8 (≈ 4.09 nM) | 1.5 (≈ 1.28 nM) | 14.7 | 18.7 | 0.2 | -1.1 | 157 | 123 | 1

From ChEMBL document CHEMBL1125226, “Antineoplastic activity of didemnin congeners: nordidemnin and modified chain analogues” (1991)
